Measured values as given in ChEMBL document CHEMBL1128240, “Studies on new acidic azoles as glucose-lowering agents in obese, diabetic db/db mice” (J Med Chem, 1995).
Activity calls are given as the source filed them. No cut-off for these calls is given here.

Experiments:
Mus musculus [1] = test: Percentage change in plasma glucose concentration of drug treated mice relative to vehicle controls at 100 mg/kg (once daily perorally x 4) in groups of db/db mice; NA = not active; format: functional, organism-based; set-up: dose 100 mg/kg
Summary of the method: (§1)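 Male C57BL/KsJ db/db mice (2-7 months, 35-60 g), 4 h fasted baseline tail blood on day 1; extremes excluded, randomized into groups (N = 4-6) of equal mean glucose. Dosed po as suspension in 2% Tween 80/saline on afternoons of days 1-3 (fed) and day 4 after 3 h fast. Plasma glucose (Abbott VP analyzer) 2 and 4 h post-dose, mean versus day-1 baseline; ANOVA with one-sided Dunnett's test against vehicle.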

[2] = Dissociation constant measured by potentiometric titration (in duplicate) in 1:1 dioxane-water using a Fisher accumet pH meter model 630 and a Perkin-Elmer chart recorder model 56.; format: physicochemical
Summary of the method: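 Apparent pKa from potentiometric titration with 0.1 N NaOH in dioxane–water (1:1). Sample concentration 0.2 mM, solvent 30 mL, 25 °C, titrant flow 0.17 mL/min. Value is the average of two runs. The system was conditioned and checked in duplicate against piperazine, allantoin, barbituric acid and ciglitazone standards.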

Mus musculus [3] = test: percentage change in plasma glucose concentration of drug treated mice relative to vehicle controls at 20 mg/kg (once daily perorally x 4) in groups of db/db mice; NA = not active; format: functional, organism-based; set-up: dose 20 mg/kg; summary of the method: as §1
[4] = Partition coefficient (logP); format: physicochemical; details: octanol/water
Summary of the method: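 Manual shake-flask octanol/aqueous partition. Buffer was 0.01 M K2HPO4 at pH 7.4. Sample was shaken 1 min, equilibrated 4 h, and phases separated and centrifuged. Each phase was quantified by reverse-phase C18 HPLC (acetonitrile/0.01 M […] pH 3.5, 214 nm). Average of at least two runs.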

Mus musculus [5] = test: percentage change in plasma glucose concentration of drug treated mice relative to vehicle controls at 100 mg/kg (once daily perorally x 4) in groups of db/db mice compared to vehicle control; format: functional; details: route oral; summary of the method: as §1
Mus musculus [6] = test: percentage change in plasma glucose concentration of drug treated mice relative to vehicle controls at 100 mg/kg (once daily perorally x 4) in groups of db/db mice; format: functional; details: route oral; summary of the method: as §1
Mus musculus [7] = test: percentage change in plasma glucose concentration of drug treated mice relative to vehicle controls at 20 mg/kg (once daily perorally x 4) in groups of db/db mice compared to vehicle control; format: functional; details: route oral; summary of the method: as §1
Mus musculus [8] = test: percentage change in plasma glucose concentration of drug treated mice relative to vehicle controls at 5 mg/kg (once daily perorally x 4) in groups of db/db mice; not active, generally less than -15% change; format: functional, organism-based; set-up: dose 5 mg/kg; summary of the method: as §1
Mus musculus [9] = test: percentage change in plasma glucose concentration of drug treated mice relative to vehicle controls at 53 mg/kg (once daily perorally x 4) in groups of db/db mice; NA = not active; format: functional, organism-based; set-up: dose 53 mg/kg; summary of the method: as §1
Mus musculus [10] = test: percentage change in plasma glucose concentration of drug treated mice relative to vehicle controls at 100 mg/kg (once daily perorally x 4) in groups of db/db mice; NA= not active; format: functional, organism-based; set-up: dose 100 mg/kg; summary of the method: as §1
Mus musculus [11] = test: percentage change in plasma glucose concentration of drug treated mice relative to vehicle controls at 5 mg/kg (once daily perorally x 4) in groups of db/db mice; format: functional; details: route oral; summary of the method: as §1
Mus musculus [12] = test: percentage change in plasma glucose concentration of drug treated mice relative to vehicle controls at 27 mg/kg (once daily perorally x 4) in groups of db/db mice; NA = not active; format: functional, organism-based; set-up: dose 27 mg/kg; summary of the method: as §1
Mus musculus [13] = test: percentage change in plasma glucose concentration of drug treated mice relative to vehicle controls at 20 mg/kg (once daily perorally x 4) in groups of db/db mice; format: functional; details: route oral; summary of the method: as §1
Mus musculus [14] = test: percentage change in plasma glucose concentration of drug treated mice relative to vehicle controls at 73 mg/kg (once daily perorally x 4) in groups of db/db mice compared to vehicle control; format: functional; details: route oral; summary of the method: as §1
Mus musculus [15] = test: Percentage change in plasma glucose concentration of drug treated mice relative to vehicle controls at 20 mg/kg (once daily perorally x 4) in groups of db/db mice; NA = not active
Mus musculus [16] = test: percentage change in plasma glucose concentration of drug treated mice relative to vehicle controls at 100 mg/kg (once daily perorally x 4) in groups of db/db mice; Not active; format: functional, organism-based; set-up: dose 100 mg/kg; summary of the method: as §1
Mus musculus [17] = test: percentage change in plasma glucose concentration of drug treated mice relative to vehicle controls at 20 mg/kg (once daily perorally x 4) in groups of db/db mice; Not active; format: functional, organism-based; set-up: dose 20 mg/kg; summary of the method: as §1

With `COCc1noc(O)c1Cc1ccc2ccccc2c1` the Change (Mus musculus [1]) was “inactive”.

For `NNc1n[nH]c(O)c1Cc1ccc2ccccc2c1`, the Change (Mus musculus [1]) was “inactive”.

With `Cn1nnc(O)c1Cc1ccc2ccccc2c1` the pKa [2] was 9.11, the Change (Mus musculus [3]) was “inactive” and the logP ([4]; read-out: logP) was 2.12.

In the case of `CCCc1o[nH]c(=O)c1Cc1ccc2ccccc2c1`, the Change (Mus musculus [3]) is reported as “inactive”.

For `Oc1[nH]nc(-c2ccccc2)c1Cc1ccc2ccccc2c1`, the Change (Mus musculus [1]) was “inactive”.

For `COC(=O)c1cc(-c2ccc3ccccc3c2)[nH]n1`, the Change (Mus musculus [1]) was “inactive”.

In the case of `Oc1[nH]nc(C(F)(F)F)c1Cc1ccc2c(c1)CCC(Cc1ccccc1)O2` (stereo not given), the Change (Mus musculus [1]) is reported as “inactive”.

For `CC1(COc2ccc(CC3SC(=O)NC3=O)cc2)CCCCC1` (stereo not given) [CIGLITAZONE], the Change (Mus musculus [5]) was -28%, the pKa [2] was 7.8 and the logP [4] was 3.61.

Work on `Cc1[nH]oc(=O)c1Cc1ccc2ccccc2c1` yielded a Change (Mus musculus [6]) of -17%.

For `Oc1cc(Cc2ccc3ccccc3c2)n[nH]1`, the Change (Mus musculus [1]) was “inactive”.

Compound `Oc1[nH]nc(C(F)(F)F)c1Cc1ccc2nccnc2c1` has a Change (Mus musculus [7]) of -27%.

In the case of `CCc1n[nH]c(O)c1Cc1ccc2ccccc2c1`, the Change (Mus musculus [7]) is reported as -32% and the Change (Mus musculus [8]) is reported as “Not significant”.

With `O=[N+]([O-])c1ccc(-c2n[nH]c(O)c2Cc2ccc3ccccc3c2)cc1` the Change (Mus musculus [1]) was “inactive”.

For `Oc1n[nH]nc1Cc1ccc2ccccc2c1`, the Change (Mus musculus [1]) was “inactive”.

In the case of `Oc1cc(CSc2ccc3ccccc3c2)no1`, the Change (Mus musculus [1]) is reported as “inactive”.

Work on `CC(C)c1n[nH]c(O)c1Cc1ccc2ccccc2c1` yielded a Change (Mus musculus [5]) of -30.4%.

With `Cc1n[nH]c(O)c1Cc1nc2ccccc2o1` the Change (Mus musculus [9]) was “inactive”.

In the case of `C[n+]1nn(Cc2ccccc2)c([O-])c1Cc1ccc2ccccc2c1`, the Change (Mus musculus [10]) is reported as “inactive”.

`Oc1[nH]nc(C(F)(F)F)c1Cc1ccc2c(c1)OCO2` gave a Change (Mus musculus [7]) of -38%.

`Oc1[nH]nc(C(F)(F)F)c1Cc1ccc2ccccc2c1` gave a Change (Mus musculus [11]) of -16%.

With `CCc1o[nH]c(=O)c1Cc1ccc2ccccc2c1` the Change (Mus musculus [3]) was “inactive”.

`Oc1[nH]nc(C(F)(F)F)c1Cc1ccc2c(Br)cccc2c1` gave a Change (Mus musculus [7]) of -22%.

With `Cc1n[nH]c(O)c1CSc1nc2ccccc2[nH]1` the Change (Mus musculus [10]) was “inactive”.

For `Cc1c(O)nnn1Cc1ccc2ccccc2c1`, the Change (Mus musculus [1]) was “inactive”.

With `Cc1n[nH]c(O)c1Cc1ccccc1` the Change (Mus musculus [1]) was “inactive”.

With `Oc1[nH]ncc1Cc1ccc2ccccc2c1` the Change (Mus musculus [12]) was “inactive”.

`Cc1n[nH]c(O)c1Cc1ccc2ccccc2c1Br` gave a Change (Mus musculus [13]) of -20%.

In the case of `Oc1cc(CSc2nc3ccccc3s2)no1`, the Change (Mus musculus [1]) is reported as “inactive”.

`COC(=O)C(=O)/C=C(\O)c1ccc2ccccc2c1` showed a Change (Mus musculus [5]) of -37%.

In the case of `O=C(O)c1cc(-c2ccc3ccccc3c2)[nH]n1`, the Change (Mus musculus [1]) is reported as “inactive”.

`Nc1n[nH]c(O)c1Cc1ccc2ccccc2c1` showed a Change (Mus musculus [14]) of -27%.

For `Oc1[nH]nc(C(F)(F)C(F)(F)F)c1Cc1ccc2ccccc2c1`, the Change (Mus musculus [1]) was “inactive”.

In the case of `Oc1[nH]nc2c1CCc1sccc1-2`, the Change (Mus musculus [1]) is reported as “inactive”.

For `Cc1n[nH]c(O)c1Cc1cccc2ccccc12`, the Change (Mus musculus [3]) was “inactive”.

In the case of `Oc1cc(C23CC4CC(CC(C4)C2)C3)n[nH]1`, the Change (Mus musculus [15]) is reported as “inactive”.

With `Cc1c(Cc2ccc3ccccc3c2)o[nH]c1=O` the Change (Mus musculus [1]) was “inactive”.

`O=C(O)C(=O)/C=C(\O)c1ccc2ccccc2c1` showed a Change (Mus musculus [5]) of -28%.

With `Oc1nnnn1Cc1ccc2ccccc2c1` the Change (Mus musculus [1]) was “inactive”.

With `Oc1onc(-c2ccccc2)c1Cc1ccc2ccccc2c1` the Change (Mus musculus [1]) was “inactive”.

With `Oc1cc(CSc2nc3ccccc3s2)n[nH]1` the Change (Mus musculus [1]) was “inactive”.

In the case of `Oc1[nH]nc(C(F)(F)C(F)(F)C(F)(F)F)c1Cc1ccc2ccccc2c1`, the Change (Mus musculus [10]) is reported as “inactive”.

In the case of `Oc1[nH]nc2c1CCc1ccccc1-2`, the Change (Mus musculus [1]) is reported as “inactive”.

With `Cc1noc(O)c1Cc1ccc2ccccc2c1Br` the Change (Mus musculus [3]) was “inactive”.

With `Cc1o[nH]c(=O)c1Cc1ccc2ccccc2c1Br` the Change (Mus musculus [3]) was “inactive”.

For `O=C(O)CCc1ccc2ccccc2c1`, the Change (Mus musculus [16]) was “inactive”, the pKa [2] was 6.52 and the logP ([4]; read-out: logP) was 1.09.

In the case of `Cc1o[nH]c(=O)c1Cc1ccccc1`, the Change (Mus musculus [1]) is reported as “inactive”.

For `Oc1c(Cc2ccc3ccccc3c2)nnn1Cc1ccccc1`, the Change (Mus musculus [1]) was “inactive”.

In the case of `c1ccc2cc(Cc3nnn[nH]3)ccc2c1`, the pKa [2] is reported as 5.77, the Change (Mus musculus [17]) is reported as “inactive” and the logP ([4]; read-out: logP) is reported as 0.72.

Work on `Cc1n[nH]c(O)c1Cc1ccc2ccccc2c1` yielded a Change (Mus musculus [5]) of -42% and a Change (Mus musculus [7]) of -31%.

In the case of `Oc1n[nH]c(O)c1Cc1ccc2ccccc2c1`, the Change (Mus musculus [1]) is reported as “inactive”.

In the case of `Cc1c(Cc2ccc3ccccc3c2)n[nH]c1O`, the Change (Mus musculus [3]) is reported as “inactive”.

For `Cc1onc(O)c1Cc1ccc2ccccc2c1`, the Change (Mus musculus [5]) was -48% and the Change (Mus musculus [7]) was -25%.

In the case of `COCc1n[nH]c(O)c1Cc1ccc2ccccc2c1`, the Change (Mus musculus [5]) is reported as -39% and the Change (Mus musculus [3]) is reported as “inactive”.

Compound `Oc1[nH]nc(C(F)(F)F)c1Cc1ccc2sccc2c1` has a Change (Mus musculus [7]) of -29%.

Compound `Oc1[nH]nc(C(F)(F)F)c1Cc1ccccc1` has a Change (Mus musculus [5]) of -33% and a Change (Mus musculus [13]) of -18%.

`Cc1n[nH]c(O)c1Cc1ccc2c(c1)OCCO2` gave a Change (Mus musculus [7]) of -21%.

In the case of `O=C1NC(=O)C(Cc2ccc3ccccc3c2)=C1O`, the Change (Mus musculus [17]) is reported as “inactive”.
